Source: ChEMBL document CHEMBL4145487, “A focused fragment library targeting the antibiotic resistance enzyme - Oxacillinase-48: Synthesis, structural evaluation and inhibitor design” (Eur J Med Chem, 2018)

Key:
[1] = Binding affinity to bacterial His-tagged beta-lactamase OXA-48 expressed in Escherichia coli strain BL21Star(DE3)pRARE by surface plasmon resonance assay; design: species or system Bacteria
In short: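 His-tagged OXA-48 amine-coupled to a CM5 chip to around 5000 RU (enzyme at 25 μg/mL in 10 mM MES pH 5.5). Ten dilutions from 400 μM to 10.5 μM were injected for 30 s with 60 s dissociation (300 s for kinetic binders). Sensorgrams were double-referenced. Kd came from a steady-state model with Rmax fixed via a positive control.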

[2] = Inhibition of bacterial beta-lactamase OXA-48 expressed in Escherichia coli strain BL21Star(DE3)pRARE using nitrocefin as substrate; design: species or system Bacteria
In short: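 OXA-48 carried its native signal peptide and was purified from the periplasm. The assay ran at 25 °C in 100 mM sodium phosphate pH 7.0 with 50 mM NaHCO3 and 0.2 mg/mL BSA, against 25 μM nitrocefin. Velocities were taken from the linear range. IC50 came from a nonlinear fit of response versus log inhibitor concentration, with bottom and top fixed from controls.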

SMILES	IC50 [2]	pIC50 [2]	Kd [1]
Cn1cccc1-c1cccc(C(=O)O)c1	500 µM	3.3	590 µM
CS(=O)(=O)c1cccc(-c2cccc(C(=O)O)c2)c1	120 µM	3.91	150 µM
O=C(O)c1cccc(-c2cccc(CO)c2)c1	900 µM	3.04	230 µM
CC(=O)NCc1cccc(-c2cccc(C(=O)O)c2)c1	130 µM	3.89	130 µM
COc1cccc(-c2cccc(C(=O)O)c2)c1	360 µM	3.44	226 µM
O=C(O)c1cccc(-c2ccc3cccnc3c2)c1	240 µM	3.61	160 µM
O=C(O)c1cccc(-c2ccccc2O)c1	50 µM	4.3	175 µM
CC(=O)Nc1cccc(-c2cccc(C(=O)O)c2)c1	35 µM	4.45	100 µM
CC(=O)Nc1cccc(-c2cc(C(=O)O)cc(-c3cccc(NC(C)=O)c3)c2)c1	2.9 µM	5.53	20 to 30 µM
CC(=O)OCc1cccc(-c2cccc(C(=O)O)c2)c1	250 µM	3.6	140 to 181 µM
O=C(O)c1cccc(-c2cnc(-n3ccnc3)nc2)c1	1300 µM	2.89	1000 to 1160 µM
CC(=O)Nc1cccc(-c2cc(C(=O)O)cc(-c3ccc4ncccc4c3)c2)c1	2.9 µM	5.54	49 to 60 µM
O=C(O)c1cc(-c2ccc3ncccc3c2)cc(-c2ccc3ncccc3c2)c1	110 µM	3.94	70 µM
O=C(O)c1cccc(-c2ccc(NS(=O)(=O)c3ccccc3)cc2)c1	60 µM	4.25	210 µM
O=C(O)c1cccc(-c2cccc(-c3nnn[nH]3)c2)c1	60 µM	4.24	70 µM
Cc1ccccc1-c1cccc(C(=O)O)c1	90 µM	4.05	170 µM

SMILES	IC50 [2]	pIC50 [2]	Kd [1]
NCc1cccc(-c2cccc(C(=O)O)c2)c1	600 µM	3.22	800 µM
COC(=O)c1ccccc1-c1cccc(C(=O)O)c1	210 µM	3.69	200 µM
CC(=O)Nc1cccc(-c2cc(C(=O)O)cc(-c3ccncc3)c2)c1	100 µM	3.99	70 µM
O=C(O)c1cccc(-c2cncs2)c1	800 µM	3.09	900 µM
NC(=O)c1cccc(-c2cccc(C(=O)O)c2)c1	260 µM	3.58	220 µM
CS(=O)(=O)NCCc1cccc(-c2cccc(C(=O)O)c2)c1	370 µM	3.43	200 µM
CS(=O)(=O)NCc1cccc(-c2cccc(C(=O)O)c2)c1	110 µM	3.96	110 µM
O=C(O)c1cccc(-c2ccccn2)c1	35 µM	4.46	159 µM
O=C(O)c1cccc(-c2cncnc2)c1	800 µM	3.1	900 µM
COc1ccccc1-c1cccc(C(=O)O)c1	250 µM	3.6	123 µM
CC(=O)NCCc1cccc(-c2cccc(C(=O)O)c2)c1	230 µM	3.64	170 µM
CC(=O)Nc1ccc(-c2cc(C(=O)O)cc(-c3ccc(NC(C)=O)cc3)c2)cc1	48 µM	4.32	70 µM
Cc1nc(N)ncc1-c1cccc(C(=O)O)c1	350 µM	3.46	113 µM
COC(=O)c1cccc(-c2cccc(C(=O)O)c2)c1	260 µM	3.59	144 µM
NCCc1cccc(-c2cccc(C(=O)O)c2)c1	110 µM	3.95	300 µM

Further lines, with some results ahead:

IC50 [2]	pIC50 [2]	SMILES	Kd [1]
110 µM	3.98	O=C(O)c1cccc(-c2ccc3ccccc3c2)c1	400 µM
450 µM	3.35	CC(=O)Nc1ccc(-c2cccc(C(=O)O)c2)cc1	290 µM
310 µM	3.51	O=C(O)c1cccc(-c2ccc3[nH]ccc3c2)c1	400 µM
1000 µM	2.98	NCCc1ccc(-c2cccc(C(=O)O)c2)cc1	970 µM
170 µM	3.78	Cc1cccc(-c2cccc(C(=O)O)c2)c1	300 µM
520 µM	3.28	CC(=O)NCCc1ccc(-c2cccc(C(=O)O)c2)cc1	190 µM
1400 µM	2.85	NCc1ccc(-c2cccc(C(=O)O)c2)cc1	550 µM
380 µM	3.42	CC(=O)c1ccc(-c2cccc(C(=O)O)c2)cc1	280 µM
370 µM	3.43	CS(=O)(=O)Nc1ccc(-c2cccc(C(=O)O)c2)cc1	100 µM
130 µM	3.89	O=C(O)c1cccc(-c2ccccc2F)c1	170 µM
170 µM	3.76	Nc1ccc(-c2cccc(C(=O)O)c2)cn1	130 µM
390 µM	3.41	CN(C)c1ccc(-c2cccc(C(=O)O)c2)cc1	220 µM
360 µM	3.45	O=C(O)c1cccc(-c2ccc(F)cc2)c1	312 µM
400 µM	3.4	CSc1ccc(-c2cccc(C(=O)O)c2)cc1	1000 µM
130 µM	3.88	O=C(O)c1cccc(-c2cccc(F)c2)c1	240 µM
36 µM	4.48	O=C(O)c1cccc(-c2ccc(-c3nnn[nH]3)cc2)c1	70 µM
450 µM	3.35	CS(=O)(=O)NCc1ccc(-c2cccc(C(=O)O)c2)cc1	240 µM
330 µM	3.48	Nc1ccc(-c2cccc(C(=O)O)c2)cc1	330 µM
180 µM	3.73	NC(=O)c1ccc(-c2cccc(C(=O)O)c2)cc1	200 to 350 µM
150 µM	3.82	COc1ccc(-c2cccc(C(=O)O)c2)cc1	250 µM
470 µM	3.33	O=C(O)c1cccc(-c2ccc(O)cc2)c1	170 µM
380 µM	3.42	CS(=O)(=O)c1ccc(-c2cccc(C(=O)O)c2)cc1	361 µM
110 µM	3.97	O=C(O)c1cccc(-c2cccc(O)c2)c1	110 µM
